Screening results from PubChem BioAssay.
Most compounds without a hit are left out; they make up all but 3.8% or so of the library.
Kir21 block: blocks the mouse Kir2.1 inward-rectifier potassium channel; actives 0.85% (n = 310,000); P35561; B-score at 10 µM; HEK293-Kir2.1, FluxOR thallium flux fluorescence; active compounds read low;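 active = fluorescence ratio B-score at or below minus 3 SD of library scores, with starting-brightness B-score within 2 SD, cut at about -4.2 in these data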;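 note: channel flux triggered by added potassium and thallium sulfate stimulus; B-score of peak minus minimum fluorescence over baseline after thallium stimulus; more negative B-score means stronger Kir2.1 block with less thallium influx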
hERG rescue: hERG (human) protection from proarrhythmic block; Q12809; CHO-hERG, FluxOR thallium flux, dofetilide IC70 present; activation (rescue from dofetilide block), less the hit threshold, % at 10 µM; actives 0.51% (n = 310,000); AID 1511;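 active = activation above the mean of controls blocked by dofetilide plus 5 SD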;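 note: thallium influx through hERG after potassium depolarization seen as dye fluorescence rise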
KCNQ1 block: inhibitors of human KCNQ1 potassium channel | P51787 | CHO-K1 KCNQ1, FluxOR thallium flux fluorescence; active compounds read high | B-score at 10 µM | actives 1.3% (n = 310,000);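 active = compounds whose thallium flux B-score, printed positive for inhibition, exceeds three library SD while starting fluorescence stays within three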;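 note: channel opened by potassium depolarization with thallium stimulus after 20 min compound exposure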
KCNK9 inh: human KCNK9 channel inhibition. Q9NPC2. HEK293 KCNK9, FluxOR thallium flux fluorescence; active compounds read low. B-score at 10 µM. actives 1.2% (n = 310,000). AID 488922;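 active = ratio B-score over 3 SD below the library mean, with starting fluorescence within 5 SD of its mean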;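 note: negative B-score means less thallium flux so channel inhibition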
Target sequence (Q9NPC2 whole entry, looked up): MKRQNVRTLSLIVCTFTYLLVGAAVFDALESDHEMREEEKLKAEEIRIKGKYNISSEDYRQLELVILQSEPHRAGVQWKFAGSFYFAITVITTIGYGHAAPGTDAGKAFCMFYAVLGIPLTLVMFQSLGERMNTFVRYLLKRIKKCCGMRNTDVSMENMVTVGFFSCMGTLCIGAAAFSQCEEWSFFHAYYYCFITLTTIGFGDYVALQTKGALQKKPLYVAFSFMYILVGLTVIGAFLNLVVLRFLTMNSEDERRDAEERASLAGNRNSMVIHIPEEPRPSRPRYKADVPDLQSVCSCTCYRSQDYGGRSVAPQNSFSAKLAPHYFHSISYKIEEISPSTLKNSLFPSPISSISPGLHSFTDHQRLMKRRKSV
KCNQ1 act: human KCNQ1 channel potentiation or activation | P51787 | CHO-K1 KCNQ1, thallium flux FluxOR fluorescence; active compounds read high | B-score at 10 µM | actives 0.35% (n = 310,000);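 active = fluorescence ratio B-score, a plate-corrected score, at least three library SD, with initial intensity B-score within 5 SD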
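assay system = CHO-K1 cells stably expressing KCNQ1 | medium = assay buffer, equal DMSO in all wells | timing = 37 °C overnight plating, 90-min dark dye load, 20-min compound pretreatment | measured by = kinetic FluxOR thallium fluorescence, 10-s 1-Hz baseline, 110-s post-stimulus read | measure = fluorescence change relative to baseline, converted to B score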
KCNK3 block: human KCNK3 channel inhibition, primary screen; O14649; CHO-KCNK3 thallium flux, FluxOR fluorescence; active compounds read low; B-score at 10 µM; actives 0.84% (n = 340,000); AID 602410;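 active = B-score under library mean minus 4 SD, starting fluorescence ratio at most library mean plus 5 SD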;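 note: more negative B-score means stronger inhibition of thallium flux through KCNK3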
* hit, by the source's call; i = inactive; x = no result shown.

SMILES | Kir21 block | hERG rescue | KCNQ1 block | KCNK9 inh | KCNQ1 act | KCNK3 block
Cc1ccc(S(=O)(=O)NC(C(=O)Oc2ccc3c(C(F)(F)F)cc(=O)oc3c2)c2ccccc2)cc1 (centres undefined) | -3.4 | -12 | 6* | i | i | i
Cc1ccc2nc3sc(C(=O)Nc4ccc(N5CCOCC5)cc4)c(N)c3cc2c1 | 0.17 | -1 | i | i | i | x
CCN1C(=O)CSc2ccc(C(=O)NCc3ccc(OC)cc3)cc21 | -8.9* | -5 | i | i | i | i
N#CCc1ccccc1C(=O)OCC(=O)N(Cc1ccccc1)Cc1ccccc1 | x | x | x | x | x | -9.4*
C/C(=N\NC(=O)C(O)c1ccccc1)c1ccc(Br)s1 (centres undefined) | 1.1 | -15 | i | i | i | i
N#CC(c1ccc(Cl)cc1)N1CCOCC1 (centres undefined) | 0.07 | -4 | i | i | i | i
CN1C[C@@H]2[C@@H]3C(=O)N(Cc4ccccc4)C(=O)[C@@H]3[C@](Cc3ccccc3)(C1=O)N2C(=O)c1ccc(Cl)cc1 | x | x | x | x | x | i
CCCn1c(SCC(=O)c2c(N)n(C3CC3)c(=O)[nH]c2=O)nnc1-c1ccncc1 | x | x | x | x | x | i
Cc1ccc(C(=O)CC(=O)c2ccccc2)cc1 | 0.88 | -6 | i | i | i | i
CCC(C(=O)O)n1cnc2scc(-c3ccc(C)c(C)c3)c2c1=O (centres undefined) | 1.6 | -1 | i | i | i | i
Cc1ccc(C)c(CNc2ccc(S(=O)(=O)N3CCCCC3)cc2)c1 | x | x | x | x | x | i
N#Cc1c(N)oc(-c2ccc3c(c2)OCO3)c1-c1ccc2c(c1)OCO2 | 0.54 | -11 | i | -6.8* | i | i
COc1ccc(C(=O)C(/C=N/O)=N/Nc2ccc(F)cc2)cc1 | -0.39 | -9 | 10* | i | i | i
COc1cc2c(c(OC)c1O)C(=O)CO2 | 0.37 | -4 | i | i | i | i
O=C(CN1CCN(c2ccccn2)CC1)N1c2ccccc2CCc2ccccc21 | -0.55 | -15 | i | i | i | i
O=C(c1ccc(F)cc1)N1CCN(c2cc(=O)[nH]nc2-c2ccccc2)CC1 | 2.3 | -7 | i | i | i | i
COc1cc(OC)cc(C(=O)NCCc2cnc[nH]2)c1 | -0.02 | 0 | i | i | i | i
COc1ccc(CCNC(=O)C(=O)NCc2ccc(C)cc2)cc1OC | -1.3 | -8 | i | i | i | i
CN(C[C@H](Cc1ccccc1)N(C[C@H](Cc1ccccc1)N(CCC(C)(C)C)N=O)N=O)N=O | -0.46 | -12 | 8* | i | i | i
O=C(NCc1cccnc1)c1ccc(NS(=O)(=O)c2ccc(F)cc2)cc1 | 1.2 | -5 | i | i | i | i
Cc1onc(-c2ccccc2)c1CNS(=O)(=O)c1ccccc1[N+](=O)[O-] | -6.9* | -6 | i | i | i | i
CC(=O)Oc1ccc(C(=O)Nc2cc(C)on2)cc1 | 2 | 3 | i | i | i | i
CC(C)(C)C1CCC(C(=O)OCC(=O)c2ccc[nH]2)CC1 (centres undefined) | -5.3* | -4 | i | i | i | i
COc1ccc(CC(=O)N(Cc2ccccc2)C(C)C)cc1 | -4.3* | -5 | i | i | i | i
Cc1cc(C(=O)COC(=O)CNC(=O)c2ccco2)c(C)n1Cc1ccco1 | -0.02 | -7 | i | i | i | i
O=[N+]([O-])c1ccc(NC(=S)N2CCc3ccccc32)cc1 | -0.58 | -10 | 9* | i | i | i
CC(C)(C)NCc1cc(Br)ccc1OCc1cccs1 | -4.8* | -5 | i | i | i | i
